Experiments:
[1] = test system: EWS-FLI1 target genes (NR0B1); assay: Quantitative RT-PCR of NR0B1 and EWS-FLI1 target gene expression in TC32 cells; type: cell-based; details: for concentration showing equivalent suppression of EWS-FLI1 targets NR0B1, EZH2, and ID2: qPCR, 12 h
[2] = test system: Ewing sarcoma cells; assay: Cell proliferation / cell viability IC50 at 48 h; type: cell-based; details: read-out: cell viability IC50; 48 h of treatment
Method in brief: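 Ewing sarcoma cells (TC32/TC71), STR-authenticated, grown in RPMI 1640 with 10% FBS, 2mM L-Gln and penicillin/streptomycin. Cells exposed to test compound for 48 h and cell number recorded across a dose range. IC50 from non-linear regression over at least 3 independent experiments.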

[3] = test system: CD-1 mice; assay: Maximum tolerated dose in healthy CD-1 mice; details: mouse, in vivo
[4] = test system: rat; assay: Rat toxicity: liver enzymes, liver synthetic function, hematopoiesis; details: in vivo, 8 mg/kg
[5] = Serum drug levels in mice; details: mouse, in vivo
[6] = test system: EWS-FLI1 target genes EZH2, NR0B1, and ID2; assay: Immunoblot of EWS-FLI1 downstream targets; type: cell-based; details: TC32 cells, 50 nmol/L, 18 h
[7] = test system: HepG2 cells; assay: Time-lapse microscopy of HepG2 proliferation; type: cell-based; details: 50 nmol/L mithramycin, 50 nmol/L EC-8042 or 7.5 nmol/L EC-8105
[8] = test system: γH2AX phosphorylation; assay: DNA damage by phosphorylation of γH2AX; type: cell-based; details: 50 nmol/L mithramycin, 50 nmol/L EC-8042 or 7.5 nmol/L EC-8105
[9] = test system: TC71 xenograft; assay: TC71 Ewing sarcoma xenograft in nude mice; type: in vivo
[10] = test system: NR0B1 expression (EWS-FLI1 activity); assay: Immunofluorescence for NR0B1 in xenograft tumor tissue; type: in vivo, mouse; details: TC71 xenograft, day 3 of treatment, IP
[11] = test system: TC71 xenograft; details: TC32 and TC71 xenografts, 1 mg/kg IP M/W/F; cited from earlier work

Compound | effect on panel of EWS-FLI1 target genes ([1]; Fig. 3B, legend: 15 nM for 18 h or 3 h) | concentration showing equivalent suppression of EWS-FLI1 targets NR0B1, EZH2, and ID2 [1] [nmol/L] | IC50 [2] [nM] | Intraperitoneal MTD ([3]; ip) [mg/kg] | Intravenous MTD ([3]; iv) [mg/kg] | other toxicities (myelosuppression, compromise of liver synthetic function) [4] | serum levels of drug [5] [µM] | suppression of EWS-FLI1 targets EZH2, NR0B1, and ID2 at the protein level [6] | proliferation of HepG2 cells [7] | DNA damage as measured by phosphorylation of γH2AX [8] | tumor regression ([9]; 24 mg/kg IP (12% of the IP MTD)) | tumor growth rate less per day than the control ([9]; 24 mg/kg IP M/W/F, while being treated) [mm^3] | mean tumor size on day 11 of treatment ([9]; 24 mg/kg IP, control 3177 mm^3) [mm^3] | tumor growth less per day than the control ([9]; 24 mg/kg IV Q3D, while on treatment) [mm^3] | survival of treated cohort ([9]; 24 mg/kg IV, P <0.0001) | EWS-FLI1 activity in tumor tissue by NR0B1 immunofluorescent staining [10] | fold change in NR0B1 expression ([1]; TC32 cells, 50 nmol/L, 12 hr, qPCR vs GAPDH) | xenograft tumor growth [11]
CO[C@@H]([C@@H]1Cc2cc3cc(O[C@H]4CC(O[C@H]5CC(O)[C@H](O)C(C)O5)[C@H](O)C(C)O4)c(C)c(O)c3c(O)c2C(=O)[C@H]1O[C@H]1CC(O[C@H]2CC(O[C@H]3CC(O)[C@H](O)C(C)O3)[C@@H](O)C(C)O2)[C@H](O)C(C)O1)[C@@H](O)C(C)=O (stereo partly drawn) [EC-8042] | All the EWS-FLI1 induced targets were suppressed and all the repressed targets were induced to a comparable extent as mithramycin | 50 | 37.8 | 200 | 64 | no evidence of other toxicities | 4.295 | suppressed | neither EC-8105 or EC-8042 had any effect | no DNA damaging effects | every tumor in every mouse showed some level of regression | 268.2 | 422.5 | 151 | extended the survival | clear suppression of EWS-FLI1 activity | – | –
mithramycin [reference compound] | – | 50 | 15.5 | – | – | – | – | suppressed | – | – | – | – | – | – | – | – | 0.48 | markedly suppresses and even regresses tumor growth

Reference: PMC4987166 (Clinical cancer research : an official journal of the …, 2016)
